ROMK mod: ROMK potassium channel modulators, primary screen, cell-based, thallium flux, MLSMR library | ATP-sensitive inward rectifier potassium channel 1 (Homo sapiens), P48048 | B-score at 10 µM | 130,000 compounds, 2% hits | Tet-inducible ROMK, thallium flux fluorescence; actives lie on both sides;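 active means signal ratio slope over the read window, or its plate-corrected B-score, at least 3 SD from the plate mean, either direction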;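 further: B-score of the F/F0 ratio slope over 7 to 12 s after thallium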
L major viab: Leishmania major promastigote growth inhibition, primary screen | Leishmania major promastigotes, resazurin fluorescence viability | inhibition, % at 10 µM | 200,000 compounds, 9% hits | AID 1063, 2008; in the data active means inhibition above about 50%;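 further: promastigotes grown with compound for 44 hours at 28 °C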
Diaphorase inh: diaphorase inhibitors and chemical oxidizers, primary screen, counter-screen for diaphorase-coupled primary assays, biochemical, uHTS, resorufin fluorescence | 190,000 compounds, 0.69% hits | diaphorase resazurin-to-resorufin fluorescence, NADH, 16 min; bacterial (C. kluyveri) enzyme, not human | AID 1217, 2008 | inhibition, % at 20 µM;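 active means primary screen inhibition at 20 µM above a set limit, cut at about 50% in these data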
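Assay system: diaphorase enzyme from Clostridium kluyveri. Quantity: enzyme working solution with 0.14 U/mL diaphorase. Schedule: reaction incubation of 16 min at room temperature. Technique: resorufin fluorescence, excitation 544 nm, emission 590 nm. Controls: No-NADH positive control and DMSO neutral control.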
WT yeast gro inh: growth inhibition of WT strain, primary screen, mitochondrial fusion inhibitor project, WT and mutant strains, chemical genetic | mitochondrial fusion phenotypic screen | inhibition, % at 10 µM | 190,000 compounds, 2.1% hits; in the data active means inhibition above about 58%; tested in S. cerevisiae
Diaphorase act: compounds boosting diaphorase resazurin reduction – biochemical, uHTS, resorufin fluorescence, counter-screen for diaphorase-coupled primary assays, primary screen | Diaphorase/resazurin coupled assay, 16 min; stronger effect = higher value; 1 = vehicle wells, 0 = NADH-free wells | activation factor at 20 µM | 190,000 compounds, 0.005% hits;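 active means diaphorase activity raised at least twofold by the compound at 20 µM; inactive means activation factor below 2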
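Material: bacterial diaphorase enzyme (C. kluyveri); amount: enzyme 0.07 U/mL final; reagent: NADH substrate 0.114 mM plus resazurin dye 0.1 mM, final; doses: single compound dose of 20 µM, 1% DMSO final; timing: 16 min enzyme reaction, ambient temperature; measured by: fluorescence of resorufin, 544 nm excitation, 590 nm emission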
KCC2 mod: KCC2 cotransporter modulators, thallium flux, primary screen, cell-based, HEK293 KCC2, FluoZin-2 fluorescence, MLSMR; KCC2 cells, thallium flux FluoZin-2 fluorescence; Solute carrier family 12 member 5 (Homo sapiens), Q9H2X9; 190,000 compounds, 2.2% hits; AID 1456, 2008; B-score of Tl+ flux slope (higher = more flux/activation; lower = inhibition) at 10 µM;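 active means thallium flux slope and its plate-corrected score both differing from the plate sample mean at a set confidence after two filtering rounds, in either direction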;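 further: slope of fluorescence scaled to starting intensity during 10 to 20 s after thallium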
KCC2 sec1: KCC2 modulators in sodium-free buffer, confirmation, cell-based, HEK293 KCC2, thallium flux, secondary assay. normalised thallium flux (F/F0 slope) at 10 µM. shares compounds with KCC2 mod. 3,700 compounds, 15% hits. FluoZin2 fluorescence; stronger effect = higher value;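 active means thallium flux slope above the same plate's solvent-only control mean plus 3 SD; inconclusive means the two replicate wells disagree; inactive means no significant difference from solvent-only control wells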
KCC2 bumet counter: thallium flux persisting under bumetanide in KCC2 cells, confirmation, counter-screen for KCC2 modulator project, cell-based, HEK293 KCC2, FluoZin2, secondary assay 3. 3,700 compounds, 49% hits. shares compounds with KCC2 mod. HEK293-KCC2 + bumetanide/ouabain; stronger effect = higher value. normalized thallium flux at 10 µM. AID 1714, 2009;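 active means thallium entry rate above the same plate's blocked-transporter control wells by more than 3 SD; inconclusive means the two repeat wells disagree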;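 further: raw slope of fluorescence over initial fluorescence between 10 and 20 s after thallium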
KCC2 sec2: KCC2 modulators without ouabain present, confirmation, cell-based, HEK293 KCC2, thallium flux, FluoZin2, secondary assay 2; shares compounds with KCC2 mod; thallium flux FluoZin2 fluorescence; actives lie on both sides; F/F0 rise rate, 10–20 s post-thallium; 3,700 compounds, 23% hits; normalized thallium flux at 10 µM;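 active means thallium flux slope more than 3 SD above or below the plate's solvent-only control mean, mostly below; inconclusive means the two repeat wells disagreed; inactive means no significant shift from solvent-only controls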
HEK293 Tl flux: thallium flux modulation in parental HEK cells, confirmation, counter-screen for KCC2 modulator project, cell-based, counterscreen 1; 3,700 compounds, 46% hits; HEK293 parental cells, thallium flux FluoZin2, ouabain; baseline-ratio fluorescence slope, 10–20 s after thallium; shares compounds with KCC2 mod; thallium flux rate (normalised fluorescence) at 10 µM;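 active means thallium flux rate significantly above the same plate's solvent-only control wells, beyond their mean plus 3 SD; inconclusive means the two replicate wells gave conflicting results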
KCC2 retest ouab: KCC2 inhibitors and activators, ouabain retest, confirmation, HEK-KCC2 cells | raw Tl+ flux slope (below DMSO = inhibition, above = activation) at 10 µM | HEK293-KCC2, thallium flux FluoZin2 fluorescence; bidirectional: low = inhibitor, high = activator | shares compounds with KCC2 mod | 3,700 compounds, 48% hits;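 active means thallium flux slope beyond 3 SD from same-plate DMSO control mean in most replicates, usually higher, sometimes lower; inconclusive means repeat tests gave conflicting results; inactive means no significant difference from controls in most replicates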;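 further: slope of initial-normalized fluorescence between seconds 10 and 20 after thallium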
HEK counter2: native HEK Tl+ uptake effects, second counter-screen – HEK cells, counterscreen 2, counter-screen for KCC2 modulator project, confirmation | shares compounds with KCC2 mod | HEK293 parental, thallium flux FluoZin-2 fluorescence slope | thallium flux slope at 10 µM | 3,700 compounds, 33% hits | AID 1718, 2009;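 active means thallium flux slope above the same plate's solvent-control mean plus 3 SD in both duplicate wells; inconclusive means duplicate wells that disagreed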;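 further: run without ouabain in cells lacking the KCC2 cotransporter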
Large screens that a line does not name were inactive (follow-up assays come after a bar, where shown). In the library only some 12% were active in any assay of this set; here they are far more common.

O=C(C1CCCN(S(=O)(=O)c2cccc3nsnc23)C1)N1CCc2ccccc2C1 (centres undefined)	KCC2 mod -3.2 | KCC2 sec1 inactive | KCC2 bumet counter inactive | KCC2 sec2 inactive | HEK293 Tl flux inactive | KCC2 retest ouab inactive | HEK counter2 inactive
CCCn1c(Nc2nc3ccccc3n2C)nc2ccccc21	none
FC(F)Sc1nc2ccccc2[nH]1	KCC2 mod 50 (no result: L major viab, Diaphorase inh, WT yeast gro inh, Diaphorase act) | KCC2 sec1 0.026 | KCC2 bumet counter 0.11 | KCC2 sec2 0.048 | HEK293 Tl flux 0.05 | KCC2 retest ouab 0.051 | HEK counter2 0.024
COc1ccccc1CNC(=O)CSc1ccc(-c2cccs2)nn1	L major viab 75.0, KCC2 mod -4.26 | KCC2 sec1 inactive | KCC2 bumet counter inactive | KCC2 sec2 inactive | HEK293 Tl flux inactive | KCC2 retest ouab 0.0154 | HEK counter2 inactive
CCC(C)C(=O)NCCc1ccc(S(N)(=O)=O)cc1 (centres undefined)	none
CC(=O)Nc1ccc(OCc2nnc(-c3ccc(Cl)cc3)o2)cc1	none
CN1CCN(c2nc3ccccc3nc2C(C#N)S(=O)(=O)c2ccccc2)CC1 (centres undefined)	none (no result: ROMK mod, L major viab, Diaphorase inh, WT yeast gro inh, Diaphorase act)
CC1CCCC(C)N1/N=C/c1ccc(C#N)cc1 (centres undefined)	none
CCn1c(SCC(=O)c2ccc(O)c(O)c2)nnc1-c1ccccc1OC	none
Cc1ccc(SCC2CNc3nc4ccccc4c(=O)n32)c(C)c1 (centres undefined)	none (no result: ROMK mod)
O=C(CSc1nc(O)cc(=O)[nH]1)N1c2ccccc2CCc2ccccc21	none (no result: ROMK mod, L major viab, Diaphorase inh, WT yeast gro inh, Diaphorase act)
O=C(c1cccs1)N1CCN(S(=O)(=O)c2ccc(F)cc2)CC1	none
N#Cc1c2n(c3c(=O)n(Cc4ccc(Cl)cc4)cnc13)CCCCC2	none (no result: KCC2 mod) | KCC2 sec1 inactive | KCC2 bumet counter inactive | KCC2 sec2 0.023 | HEK293 Tl flux inconclusive | KCC2 retest ouab 0.014 | HEK counter2 inactive
S=C(NCc1ccccc1Cl)Nc1ccccc1Cl	KCC2 mod 6.1 | KCC2 sec1 inactive | KCC2 bumet counter 0.012 | KCC2 sec2 inactive | HEK293 Tl flux inactive | KCC2 retest ouab inconclusive | HEK counter2 inactive
Fc1ccccc1-n1c(-c2ccc3ccccc3n2)n[nH]c1=S	KCC2 mod 4.53 | KCC2 sec1 inactive | KCC2 bumet counter 0.0223 | KCC2 sec2 inconclusive | HEK293 Tl flux inconclusive | KCC2 retest ouab inconclusive | HEK counter2 inactive

Screening results: PubChem BioAssay, several laboratories
